Experiments:
Conditions in all cases: in vivo
Spleen = assay: Biodistribution in pregnant Sprague-Dawley rat spleen at 5 mg/kg, po administered as single dose measured after 0.5 hrs; assay type: ADME, organism-based; parameters: dose 5 mg/kg, dosed compound name [14C]-apixaban, route oral
Pancreas = assay: Biodistribution in female Sprague-Dawley rat pancreas at 5 mg/kg, po administered as single dose measured after 1 hr; assay type: ADME, organism-based; parameters: dose 5 mg/kg, dosed compound name [14C]-apixaban, route oral
In short: (§1)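 [¹⁴C]Apixaban given by oral gavage at 5 mg/kg (100 μCi/kg) in 0.5% Tween 80 in Labrafil (1.0 mg/mL dosing solution) to rats fasted overnight through 4 h post-dose. One rat per time point; carcass frozen in hexane/dry ice. Quantitative whole-body autoradiography used 40 µm sagittal sections and a phosphor imaging plate calibrated with [¹⁴C]glucose standards (0.001–6.5 μCi/g). Read-out in µg eq apixaban/g; LLOQ 0.037 μg eq/g.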

[1] = Drug level in lactating Sprague-Dawley rat milk at 5 mg/kg, po administered as single dose after 2 hrs; assay type: ADME, organism-based; parameters: dose 5 mg/kg, dosed compound name [14C]-apixaban, route oral
Liver [2] = assay: Biodistribution in pregnant Sprague-Dawley rat liver at 5 mg/kg, po administered as single dose measured after 8 hrs; assay type: ADME, organism-based; parameters: dose 5 mg/kg, dosed compound name [14C]-apixaban, route oral
Rattus norvegicus [3] = assay: Biodistribution in female Sprague-Dawley rat salivary gland at 5 mg/kg, po administered as single dose measured after 24 hrs; assay type: ADME, organism-based; parameters: dose 5 mg/kg, dosed compound name [14C]-apixaban, route oral
In short: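 Quantitative whole-body autoradiography was run after a single 5 mg/kg (100 μCi/kg) oral gavage to fasted female or pregnant SD rats, one rat per time point. Carcasses were frozen in hexane/dry ice, and 40 µm sagittal sections were dried at −20°C for at least 48 h. Sections were exposed to a phosphor plate alongside [14C]glucose standards (0.001–6.5 µCi/g). Results are µg eq/g, with LLOQ 0.037 µg eq/g.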

Rattus norvegicus [4] = assay: Biodistribution in male Sprague-Dawley rat kidney cortex at 5 mg/kg, po administered as single dose measured after 24 hrs; assay type: ADME, organism-based; parameters: dose 5 mg/kg, dosed compound name [14C]-apixaban, route oral
Rattus norvegicus [5] = assay: Biodistribution in female Sprague-Dawley rat salivary gland at 5 mg/kg, po administered as single dose measured after 4 hrs; assay type: ADME, organism-based; parameters: dose 5 mg/kg, dosed compound name [14C]-apixaban, route oral
In short: (§2)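 [14C]apixaban (20 μCi/mL in dosing solution) in 0.5% Tween 80 in Labrafil given by oral gavage to fasted female rats, 206-213 g, at 100 μCi/kg. One rat per time point was euthanized and snap-frozen. Sagittal 40 µm whole-body sections were read by QWBA phosphor imaging against [14C]glucose standards. Results are in µg eq apixaban/g, with LLOQ 0.037 μg eq/g.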

Rattus norvegicus [6] = assay: Biodistribution in female Sprague-Dawley rat bone marrow at 5 mg/kg, po administered as single dose measured after 4 hrs; assay type: ADME, organism-based; parameters: dose 5 mg/kg, dosed compound name [14C]-apixaban, route oral; in short: as §2
Thymus [7] = assay: Biodistribution in female Sprague-Dawley rat thymus at 5 mg/kg, po administered as single dose measured after 0.5 hrs; assay type: ADME, organism-based; parameters: dose 5 mg/kg, dosed compound name [14C]-apixaban, route oral; in short: as §1
Thymus [8] = assay: Biodistribution in pregnant Sprague-Dawley rat thymus at 5 mg/kg, po administered as single dose measured after 4 hrs; assay type: ADME, organism-based; parameters: dose 5 mg/kg, dosed compound name [14C]-apixaban, route oral
Harderian gland [9] = assay: Biodistribution in male Sprague-Dawley rat harderian gland at 5 mg/kg, po administered as single dose measured after 72 hrs; assay type: ADME, organism-based; parameters: dose 5 mg/kg, dosed compound name [14C]-apixaban, route oral
In short: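 Fasted male SD rats (225-252 g) each received one oral gavage dose of [14C]apixaban, 5 mg/kg (100 μCi/kg), in 0.5% Tween 80/Labrafil vehicle. One rat was killed per time point, from 0.5 to 168 h. Frozen carcasses were cut into 40 µm sagittal whole-body sections and read by QWBA phosphor imaging against [14C]glucose calibrants. Results are in µg apixaban eq/g; BLQ <0.037 µg eq/g.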

Blood [10] = assay: AUC (0 to t) in female Sprague-Dawley rat blood at 5 mg/kg, po administered as single dose; assay type: ADME, organism-based; parameters: dose 5 mg/kg, dosed compound name [14C]-apixaban, route oral
Liver [11] = assay: Biodistribution in pregnant Sprague-Dawley rat liver at 5 mg/kg, po administered as single dose measured after 24 hrs; assay type: ADME, organism-based; parameters: dose 5 mg/kg, dosed compound name [14C]-apixaban, route oral
Harderian gland [12] = assay: Biodistribution in pregnant Sprague-Dawley rat harderian gland at 5 mg/kg, po administered as single dose measured after 24 hrs; assay type: ADME, organism-based; parameters: dose 5 mg/kg, dosed compound name [14C]-apixaban, route oral
In short: (§3)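 Fasted pregnant SD rats (n=6, 270-319 g) each received one oral gavage dose of [14C]apixaban, 5 mg/kg (100 μCi/kg), in 0.5% Tween 80/Labrafil. One rat was killed at each of 0.5, 1, 4, 8, 24 and 48 h. Carcasses were frozen in hexane/dry ice, cut into 40 µm sagittal sections, exposed to phosphor plates and quantified against [14C]glucose standards as µg eq/g. LLOQ was 0.037 µg eq/g.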

Harderian gland [13] = assay: Biodistribution in pregnant Sprague-Dawley rat harderian gland at 5 mg/kg, po administered as single dose measured after 8 hrs; assay type: ADME, organism-based; parameters: dose 5 mg/kg, dosed compound name [14C]-apixaban, route oral
Brain [14] = assay: Biodistribution in pregnant Sprague-Dawley rat brain at 5 mg/kg, po administered as single dose measured after 8 hrs; assay type: ADME, organism-based; parameters: dose 5 mg/kg, dosed compound name [14C]-apixaban, route oral
Rattus norvegicus [15] = assay: Biodistribution in fetal kidney of pregnant Sprague-Dawley rat at 5 mg/kg, po administered as single dose measured after 8 hrs; assay type: ADME, organism-based; parameters: dose 5 mg/kg, dosed compound name [14C]-apixaban, route oral; in short: as §3
Lung = assay: Biodistribution in male Sprague-Dawley rat lung at 5 mg/kg, po administered as single dose measured after 4 hrs; assay type: ADME, organism-based; parameters: dose 5 mg/kg, dosed compound name [14C]-apixaban, route oral
In short: (§4)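 [14C]apixaban (1.0 mg/mL, 20 μCi/mL) in 0.5% Tween 80 in Labrafil, given by oral gavage at 100 μCi/kg to male rats (225-252 g) fasted overnight through 4 h post-dose. One rat per time point. Carcasses frozen in hexane/dry ice and cut into 40 µm sagittal sections. QWBA read on phosphor plates against [14C]glucose standards, reported as µg eq/g. LLOQ 0.037 µg eq/g.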

[16] = Drug excretion in Sprague-Dawley rat urine at 30 mg/kg, po administered as single dose after 0 to 168 hrs
Rattus norvegicus [17] = assay: Biodistribution in pregnant Sprague-Dawley rat bone marrow at 5 mg/kg, po administered as single dose measured after 4 hrs; assay type: ADME, organism-based; parameters: dose 5 mg/kg, dosed compound name [14C]-apixaban, route oral
[18] = Drug level in lactating Sprague-Dawley rat milk at 5 mg/kg, po administered as single dose after 0 to 24 hrs; assay type: ADME, organism-based; parameters: dose 5 mg/kg, dosed compound name [14C]-apixaban, route oral
Rattus norvegicus [19] = assay: Biodistribution in male Sprague-Dawley rat pituitary gland at 5 mg/kg, po administered as single dose measured after 8 hrs; assay type: ADME, organism-based; parameters: dose 5 mg/kg, dosed compound name [14C]-apixaban, route oral
Muscle tissue = assay: Biodistribution in male Sprague-Dawley rat muscle at 5 mg/kg, po administered as single dose measured after 8 hrs; assay type: ADME, organism-based; parameters: dose 5 mg/kg, dosed compound name [14C]-apixaban, route oral; in short: as §4
Thymus [20] = assay: Biodistribution in female Sprague-Dawley rat thymus at 5 mg/kg, po administered as single dose measured after 4 hrs; assay type: ADME, organism-based; parameters: dose 5 mg/kg, dosed compound name [14C]-apixaban, route oral; in short: as §1
Blood [21] = assay: Cmax in lactating Sprague-Dawley rat blood at 5 mg/kg, po administered as single dose; assay type: ADME, organism-based; parameters: dose 5 mg/kg, dosed compound name [14C]-apixaban, route oral
In short: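 Lactating SD rats received a single oral gavage of 5 mg/kg (108 μCi/kg) in 0.5% Tween 80/Labrafil. Three rats were sampled per time point at 0.5-24 h. Oxytocin was given sc 15 min before milking under anesthesia. Milk, blood and plasma were counted in duplicate by liquid scintillation for 10 min and expressed as apixaban equivalents.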

Brain [22] = assay: Biodistribution in male Sprague-Dawley rat brain at 5 mg/kg, po administered as single dose measured after 24 hrs; assay type: ADME, organism-based; parameters: dose 5 mg/kg, dosed compound name [14C]-apixaban, route oral
Plasma = assay: Drug metabolism in Sprague-Dawley rat plasma assessed as apixaban level at 5 mg/kg, po by HPLC method; assay type: ADME, organism-based; parameters: dose 5 mg/kg, dosed compound name [14C]-apixaban, route oral
In short: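 After a 5 mg/kg oral dose, samples were radioprofiled by HPLC. The column was C18 with a 0.4% formic acid (pH 3.2)/acetonitrile gradient at 0.7 mL/min. Fractions were collected every 0.25 min and counted for radioactivity. Peaks were identified by ESI LC/MS/MS against synthetic standards. Milk was taken at 1, 6, 12 and 24 h.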

- Radiolabel recovery (Spleen): 0.46 ugequiv/g
- Radiolabel recovery (Pancreas): 0.62 ugequiv/g
- Radiolabel recovery [1]: 7.59 µg/mL
- Radiolabel recovery (Liver [2]): 0.65 ugequiv/g
- Radiolabel recovery (Rattus norvegicus [3]): Not detected assumed BLQ
- Radiolabel recovery (Rattus norvegicus [4]): < 0.037 ugequiv/g
- Radiolabel recovery (Rattus norvegicus [5]): 0.44 ugequiv/g
- Radiolabel recovery (Rattus norvegicus [6]): 0.26 ugequiv/g
- Radiolabel recovery (Thymus [7]): 0.2 ugequiv/g
- Radiolabel recovery (Thymus [8]): 0.54 ugequiv/g
- Radiolabel recovery (Harderian gland [9]): Not detected assumed BLQ
- AUCt (Blood [10]): 3110 ngequiv.hr/g
- Radiolabel recovery (Liver [11]): 0.12 ugequiv/g
- Radiolabel recovery (Harderian gland [12]): Not detected assumed BLQ
- Radiolabel recovery (Harderian gland [13]): 0.19 ugequiv/g
- Radiolabel recovery (Brain [14]): < 0.037 ugequiv/g
- Radiolabel recovery (Lung): 0.64 ugequiv/g
- Radiolabel recovery [16]: 14%
- Radiolabel recovery (Rattus norvegicus [17]): 0.46 ugequiv/g
- Radiolabel recovery [18]: 4.6 µg/mL
- Radiolabel recovery (Rattus norvegicus [19]): 0.07 ugequiv/g
- Radiolabel recovery (Muscle tissue): 0.06 ugequiv/g
- Radiolabel recovery (Thymus [20]): 0.3 ugequiv/g
- Cmax (Blood [21]): 514 ngequiv/g
- Radiolabel recovery (Brain [22]): < 0.037 ugequiv/g
- Compound recovery (Plasma): 97%
SMILES: COc1ccc(-n2nc(C(N)=O)c3c2C(=O)N(c2ccc(N4CCCC[14C]4=O)cc2)CC3)cc1
- Radiolabel recovery (Rattus norvegicus [15]): Not sampled as not visualised in autoradiograph
